Measured values: ChEMBL document CHEMBL4765263, “Design, synthesis, biological evaluation of 6-(2-amino-1H-benzo[d]imidazole-6-yl)quinazolin-4(3H)-one derivatives as novel anticancer agents with Aurora kinase inhibition” (Eur J Med Chem, 2020)
Active and inactive are the calls of the source. The calls are words filed in the database; no cut-off is given here.

Columns and labels:
MDA-MB-231 [1] = assay: Induction of apoptosis in human MDA-MB-231 cells assessed as viable cells at 2 uM incubated for 48 hrs by annexin V-FITC and PI staining based flow cytometry analysis (reference value: 90.49 %); type: functional; conditions: read-out: Activity
MDA-MB-231 [2] = assay: Antiproliferative activity against human MDA-MB-231 cells assessed as reduction in cell growth incubated for 48 hrs; type: functional, cell-based; conditions: dose 0.5-2 µM
MDA-MB-231 [3] = assay: Induction of apoptosis in human MDA-MB-231 cells assessed as increase in caspase-3 cleavage at 1 to 4 uM incubated for 48 hrs by Western blot analysis; type: functional, cell-based; conditions: dose 1-4 µM
How it was run: (§1)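 MDA-MB-231 cells treated for 48 h at set concentrations. Cleaved PARP, cleaved caspase-3 and cleaved caspase-9 detected by Western blot and quantified by densitometry. Mean ± SEM, n = 3.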

MDA-MB-231 [4] = assay: Induction of cell cycle arrest in human MDA-MB-231 cells assessed as S phase accumulation at 1 uM incubated for 24 hrs by PI staining based flow cytometry analysis (reference value: 38.65 %); type: functional
[5] = target: T1, Aurora kinase A (Homo sapiens) (UniProt O14965); assay: Inhibition of Aurora A in human MDA-MB-231 cells assessed as reduction in Aurora Thr288 residue phosphorylation incubated for 24 hrs by Western blot analysis; type: cell-based; conditions: dose 1-4 µM
T1 sequence (whole entry): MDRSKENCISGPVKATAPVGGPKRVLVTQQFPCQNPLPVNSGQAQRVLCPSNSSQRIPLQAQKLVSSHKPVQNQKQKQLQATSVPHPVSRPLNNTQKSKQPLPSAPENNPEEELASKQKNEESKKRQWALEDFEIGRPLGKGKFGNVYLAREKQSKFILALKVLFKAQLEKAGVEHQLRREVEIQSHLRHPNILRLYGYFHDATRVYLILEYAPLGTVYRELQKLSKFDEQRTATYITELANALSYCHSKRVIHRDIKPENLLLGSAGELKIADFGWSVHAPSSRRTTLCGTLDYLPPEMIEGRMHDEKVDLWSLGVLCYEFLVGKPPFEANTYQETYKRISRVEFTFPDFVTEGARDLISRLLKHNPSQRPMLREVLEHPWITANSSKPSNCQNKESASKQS
How it was run: (§2)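 MDA-MB-231 cells exposed to DMSO or drug at set concentrations for 24 h. Western blot for phospho-Aurora A at Thr288 or phospho-histone H3 at Ser10, with total Aurora A, histone H3 and GAPDH antibodies also used. Bands quantified by densitometry.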

[6] = system: MDA-MB-231 (Homo sapiens); assay: Anticlonogenic activity against human MDA-MB-231 cells assessed as inhibition of colony formation at 0.5 to 2 uM incubated for 72 hrs followed by replacement of medium and measured after 10 days by crystal violet staining based visual analysis; conditions: dose 0.5-2 µM
MDA-MB-231 [7] = assay: Induction of apoptosis in human MDA-MB-231 cells assessed as necrotic cells at 4 uM incubated for 48 hrs by annexin V-FITC and PI staining based flow cytometry analysis (reference value: 3.08 %); type: functional
Aurora kinase A = target: T2, Aurora kinase A (Homo sapiens, UniProt O14965); assay: Inhibition of Aurora A (unknown origin) incubated for 1 hrs by HTRF assay
T2 sequence (O14965 whole entry): T1 sequence (whole entry)

MDA-MB-231 [8] = assay: Induction of apoptosis in human MDA-MB-231 cells assessed as viable cells at 4 uM incubated for 48 hrs by annexin V-FITC and PI staining based flow cytometry analysis (reference value: 90.49 %); type: functional; conditions: read-out: Activity
MDA-MB-231 [9] = assay: Induction of cell cycle arrest in human MDA-MB-231 cells assessed as G2/M phase accumulation at 2 uM incubated for 24 hrs by PI staining based flow cytometry analysis (reference value: 16.62 %); type: functional
MDA-MB-231 [10] = assay: Induction of apoptosis in human MDA-MB-231 cells assessed as necrotic cells at 1 uM incubated for 48 hrs by annexin V-FITC and PI staining based flow cytometry analysis (reference value: 3.08 %); type: functional
MDA-MB-231 [11] = assay: Induction of apoptosis in human MDA-MB-231 cells assessed as late apoptotic cells at 4 uM incubated for 48 hrs by annexin V-FITC and PI staining based flow cytometry analysis (reference value: 2.52 %); type: functional
MDA-MB-231 [12] = assay: Induction of cell cycle arrest in human MDA-MB-231 cells assessed as G2/M phase accumulation at 5 uM incubated for 16 hrs by PI staining based flow cytometry analysis (reference value: 16.62 %)
PC-3 = assay: Cytotoxicity against human PC-3 cells assessed as reduction in cell viability incubated for 72 hrs by MTT assay; type: functional, cell-based; conditions: PC-3, 72 h
How it was run: (§3)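 MTT viability assay. Cells kept in DMEM with 10% FBS at 37 °C and 5% CO2. Seeded at 5×10^3 cells per well and exposed to a range of compound concentrations from 20 mM DMSO stocks. IC50 is the mean of triplicate measurements.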

MDA-MB-231 [13] = assay: Induction of apoptosis in human MDA-MB-231 cells assessed as necrotic cells at 2 uM incubated for 48 hrs by annexin V-FITC and PI staining based flow cytometry analysis (reference value: 3.08 %); type: functional
MDA-MB-231 [14] = assay: Induction of apoptosis in human MDA-MB-231 cells assessed as early apoptotic cells at 2 uM incubated for 48 hrs by annexin V-FITC and PI staining based flow cytometry analysis (reference value: 3.90 %); type: functional
MDA-MB-231 [15] = assay: Induction of apoptosis in human MDA-MB-231 cells assessed as increase in PARP cleavage at 1 to 4 uM incubated for 48 hrs by Western blot analysis; type: functional, cell-based; conditions: dose 1-4 µM; how it was run: as §1
MDA-MB-231 [16] = assay: Induction of cell cycle arrest in human MDA-MB-231 cells assessed as G0/G1 phase accumulation at 2 uM incubated for 24 hrs by PI staining based flow cytometry analysis (reference value: 42.84 %); type: functional
MDA-MB-231 [17] = assay: Cytotoxicity against human MDA-MB-231 cells assessed as reduction in cell viability incubated for 72 hrs by MTT assay; type: functional, cell-based; conditions: MDA-MB-231, 72 h; how it was run: as §3
MDA-MB-231 [18] = assay: Induction of apoptosis in human MDA-MB-231 cells assessed as viable cells at 1 uM incubated for 48 hrs by annexin V-FITC and PI staining based flow cytometry analysis (reference value: 90.49 %); type: functional; conditions: read-out: Activity
SH-SY5Y = assay: Cytotoxicity against human SH-SY5Y cells assessed as reduction in cell viability incubated for 72 hrs by MTT assay; type: functional, cell-based; how it was run: as §3
[19] = target: T1, Aurora kinase A (Homo sapiens); assay: Inhibition of Aurora A in human MDA-MB-231 cells assessed as reduction in Histone H3 phosphorylation incubated for 24 hrs by Western blot analysis; type: cell-based; conditions: dose 1-4 µM; how it was run: as §2
MDA-MB-231 [20] = assay: Induction of cell cycle arrest in human MDA-MB-231 cells assessed as G0/G1 phase accumulation at 4 uM incubated for 24 hrs by PI staining based flow cytometry analysis (reference value: 42.84 %); type: functional
MDA-MB-231 [21] = assay: Induction of apoptosis in human MDA-MB-231 cells assessed as late apoptotic cells at 1 uM incubated for 48 hrs by annexin V-FITC and PI staining based flow cytometry analysis (reference value: 2.52 %); type: functional
MDA-MB-231 [22] = assay: Induction of cell cycle arrest in human MDA-MB-231 cells assessed as S phase accumulation at 4 uM incubated for 24 hrs by PI staining based flow cytometry analysis (reference value: 38.65 %); type: functional
MDA-MB-231 [23] = assay: Induction of apoptosis in human MDA-MB-231 cells assessed as increase in caspase-9 cleavage at 1 to 4 uM incubated for 48 hrs by Western blot analysis; type: functional, cell-based; conditions: dose 1-4 µM; how it was run: as §1

CCC(=O)Nc1nc2ccc(-c3ccc4ncn(CCN5CCOCC5)c(=O)c4c3)cc2[nH]1
viability at 2 µM (MDA-MB-231 [1]): 68.2% | Activity (MDA-MB-231 [2]): Dose-dependent effect | Activity (MDA-MB-231 [3]): Active | Activity (MDA-MB-231 [4]): 38.28% | inhibition [5]: Dose-dependent effect | Activity [6]: Active | Activity (MDA-MB-231 [7]): 15.91% | IC50 (Aurora kinase A): 21.9 nM | viability at 4 µM (MDA-MB-231 [8]): 53.4% | Activity (MDA-MB-231 [9]): 39.38% | Activity (MDA-MB-231 [10]): 4.02% | Activity (MDA-MB-231 [11]): 15.41% | Activity (MDA-MB-231 [12]): 76.19% | IC50 (PC-3): 1090 nM | Activity (MDA-MB-231 [13]): 11.9% | Activity (MDA-MB-231 [14]): 11.61% | Activity (MDA-MB-231 [15]): Active | Activity (MDA-MB-231 [16]): 28.68% | IC50 (MDA-MB-231 [17]): 380 nM | viability at 1 µM (MDA-MB-231 [18]): 89% | IC50 (SH-SY5Y): 770 nM | inhibition [19]: Dose-dependent effect | Activity (MDA-MB-231 [20]): 5.59% | Activity (MDA-MB-231 [21]): 2.71% | Activity (MDA-MB-231 [22]): 6.99% | Activity (MDA-MB-231 [23]): Active
